{
  "source": "paper PMC12840579",
  "about": "(Biomedicine & pharmacotherapy = Biomedecine & …, 2025)",
  "key": {"[1]": {"system": "TREM2 signaling (SYK phosphorylation Y525/526) in HEK293-hTREM2/DAP12 cells", "assay": "Phospho-SYK AlphaLISA in HEK293-hTREM2/DAP12 cells", "assay_type": "cell-based, human", "outline": "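HEK-hTREM2/DAP12 cells were seeded at 5 × 10⁴ per well in DMEM with 10% FBS and held 24 h at 37 °C, 5% CO2. Medium was replaced with compound in complete medium, DMSO as vehicle. Time course: 25 μM for 5, 15, 30 or 60 min. Dose series: 5–100 μM final for 60 min. Kit-lysed cells were assayed for pSYK Y525/526 by two-antibody bead AlphaLISA; 3 independent experiments, n=6 per condition, mean ± SEM.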"}, "[2]": {"system": "wild-type HEK293 cells lacking TREM2/DAP12 expression", "assay": "Intracellular calcium measurement", "assay_type": "cell-based, human", "outline": "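Wild-type HEK293 cells lacking TREM2/DAP12 were grown in 96-well clear-bottom black plates. They were loaded for 1 h with Fluo-4 NW dye in 100 μL assay buffer, then test compound was added. Fluorescence was captured on an automated imaging system. Ionomycin served as the control for intact calcium signalling.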"}, "[3]": {"system": "BV2 murine microglial cells", "assay": "Phagocytosis assay with fluorescent latex beads", "assay_type": "cell-based", "conditions": "25 μM, 30 min before beads (30 min)", "outline": "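Murine BV2 microglia were serum-starved, then exposed to 25 μM test compound or DMSO vehicle for 30 min. Green fluorescent latex beads were added for a further 30 min at 37 °C. Cells were washed with ice-cold PBS, fixed in 4% PFA, immunostained for IBA1 and imaged by fluorescence microscopy. A phagocytic cell was an IBA1+ cell with ≥1 internalised bead, expressed as % of vehicle; mean ± SEM (n = 3).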"}, "ADAM10": {"molecular_target": "T1, ADAM10 (Homo sapiens, UniProt O14672)", "T1 sequence (O14672 214-748)": "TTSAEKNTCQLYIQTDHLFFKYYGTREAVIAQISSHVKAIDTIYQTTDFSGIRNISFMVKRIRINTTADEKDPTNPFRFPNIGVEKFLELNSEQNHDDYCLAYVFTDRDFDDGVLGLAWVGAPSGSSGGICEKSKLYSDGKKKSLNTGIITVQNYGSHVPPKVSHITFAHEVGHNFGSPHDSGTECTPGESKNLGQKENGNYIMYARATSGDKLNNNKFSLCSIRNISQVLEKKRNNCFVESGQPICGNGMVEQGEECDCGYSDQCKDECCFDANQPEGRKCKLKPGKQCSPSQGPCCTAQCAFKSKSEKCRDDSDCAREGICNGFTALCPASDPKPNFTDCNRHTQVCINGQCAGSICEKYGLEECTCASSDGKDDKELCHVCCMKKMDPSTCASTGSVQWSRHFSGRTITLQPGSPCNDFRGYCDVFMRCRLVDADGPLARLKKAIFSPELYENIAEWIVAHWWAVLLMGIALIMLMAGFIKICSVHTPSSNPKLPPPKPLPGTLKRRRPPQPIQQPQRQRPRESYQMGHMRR", "assay": "ADAM10 fluorogenic proteolytic activity assay", "assay_type": "biochemical", "conditions": "GM6001 10 μM", "outline": "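Recombinant ADAM10 from a fluorogenic assay kit, pre-incubated with test compound at the indicated concentrations for 30 min at room temperature, then substrate added. Substrate cleavage read by fluorescence (ex 485 nm, em 530 nm). GM6001 was the positive control. Triplicate runs, mean ± SEM (n = 3).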"}, "ADAM17": {"molecular_target": "ADAM17 (Homo sapiens, UniProt P78536)", "sequence (P78536 215-824)": "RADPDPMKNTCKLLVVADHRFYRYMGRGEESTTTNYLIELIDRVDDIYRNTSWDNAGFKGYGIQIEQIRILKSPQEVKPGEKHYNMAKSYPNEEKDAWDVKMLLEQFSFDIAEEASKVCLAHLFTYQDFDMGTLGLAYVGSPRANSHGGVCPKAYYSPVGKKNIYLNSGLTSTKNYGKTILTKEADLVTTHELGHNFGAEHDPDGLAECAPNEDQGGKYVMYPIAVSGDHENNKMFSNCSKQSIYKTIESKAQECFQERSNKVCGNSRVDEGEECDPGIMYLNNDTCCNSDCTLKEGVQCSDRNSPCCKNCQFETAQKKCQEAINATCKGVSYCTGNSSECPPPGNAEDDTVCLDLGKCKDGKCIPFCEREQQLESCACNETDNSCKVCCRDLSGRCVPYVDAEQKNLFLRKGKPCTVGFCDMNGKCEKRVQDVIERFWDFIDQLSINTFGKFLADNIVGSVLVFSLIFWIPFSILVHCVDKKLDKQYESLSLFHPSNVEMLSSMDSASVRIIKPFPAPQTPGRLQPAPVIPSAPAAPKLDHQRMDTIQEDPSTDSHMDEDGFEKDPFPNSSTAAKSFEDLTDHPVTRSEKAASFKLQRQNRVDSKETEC", "assay": "ADAM17 fluorogenic proteolytic activity assay", "assay_type": "biochemical", "conditions": "GM6001 10 μM"}, "[4]": {"conditions": "25 μM, time-course 5-60 minutes"}},
  "data": [
    {"compound": "VG-3927", "values": [
      {"measurement": "time at which SYK phosphorylation is first detected", "setting": "[1]; [4]", "result": 5, "unit": "min"},
      {"measurement": "time of peak SYK phosphorylation", "setting": "[1]; [4]", "result": 60, "unit": "min"},
      {"measurement": "concentration of maximal SYK phosphorylation", "setting": "[1]; 60 minutes treatment, 5-100 μM", "result": 25, "unit": "µM"},
      {"measurement": "lowest concentration with SYK phosphorylation", "setting": "[1]; 60 minutes treatment, 5-100 μM", "result": 5, "unit": "µM"},
      {"measurement": "calcium mobilization in wild-type cells", "setting": "[2]; VG-3927 30 μM", "result": "neither VG-3927 (30 μM) nor As48 (100 μM) elicited any detectable calcium mobilization"},
      {"measurement": "increase in proportion of phagocytic cells vs vehicle", "setting": "[3]", "result": "approximately 45%"}
    ]},
    {"compound": "C[C@H](CCC(=O)O)C[C@H](C)C[C@H](C)C(=O)/C=C(\\O)[C@H](C)C[C@H](C)C/C=C/[C@@H](C)[C@@H](O)[C@@H](C)[C@@H](O)C[C@@H]1CC[C@@](C)([C@H]2CC[C@@](C)([C@@H](C)O)O2)O1", "note": "[ionomycin]", "values": [
      {"measurement": "calcium response in wild-type cells", "setting": "[2]; ionomycin 10 μM", "result": "~ 8 fold"}
    ]},
    {"compound": "CNC(=O)[C@H](Cc1c[nH]c2ccccc12)NC(=O)[C@@H](CC(=O)NO)CC(C)C", "note": "[GM6001]", "values": [
      {"measurement": "effect on ADAM10 protease activity (positive control)", "setting": "ADAM10", "result": "potently inhibited"},
      {"measurement": "effect on ADAM17 protease activity (positive control)", "setting": "ADAM17", "result": "potently inhibited"}
    ]}
  ]
}
